Measured values from ChEMBL document CHEMBL2086232, “Exploration of the SAR of anti-invasive chalcones: synthesis and biological evaluation of conformationally restricted analogues” (Bioorg Med Chem, 2012).
The source made the active and inactive calls. No cut-off for these calls is given here.

What was measured:
MCF7/6 [1] = experiment: Antiinvasive activity against human MCF7/6 cells assessed as inhibition of cell invasion across chick precultured heart fragments at 1 umol/L after 8 days by chick heart invasion assay; type: functional, cell-based
Summary of the method: (§1)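 Heart fragments from 9-day-old chick embryos were precultured, then confronted with aggregates of invasive human MCF-7/6 mammary carcinoma cells with test compound present. Replicate cultures were graded at each concentration.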

MCF7/6 [2] = experiment: Antiinvasive activity against human MCF7/6 cells assessed as inhibition of cell invasion across chick precultured heart fragments at 100 umol/L after 8 days by chick heart invasion assay; type: functional, cell-based; summary of the method: as §1
MCF7/6 [3] = experiment: Antiinvasive activity against human MCF7/6 cells assessed as inhibition of cell invasion across chick precultured heart fragments at 10 umol/L after 8 days by chick heart invasion assay; type: functional, cell-based; summary of the method: as §1
MCF7/6 [4] = experiment: Antiinvasive activity against human MCF7/6 cells assessed as inhibition of cell invasion across chick precultured heart fragments at 0.1 umol/L after 8 days by chick heart invasion assay; type: functional, cell-based; summary of the method: as §1
[5] = Cytotoxicity against human MCF7/6 cells at 100 umol/L after 8 days by histological analysis; type: cell-based; details: mcf7/6, 192 h, 100 µM
Summary of the method: (§2)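 Chick heart confronting cultures (9-day-old embryo precultured heart fragments plus MCF-7/6 aggregates, compound present) were examined on 7-µm histological sections. Replicate cultures were graded per concentration.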

[6] = Toxicity against chick precultured heart fragments at 10 umol/L after 8 days by histological analysis; type: tissue-based, Gallus gallus; details: chicken, 192 h, 10 µM
[7] = Cytotoxicity against human MCF7/6 cells at 10 umol/L after 8 days by histological analysis; type: cell-based; details: mcf7/6, 192 h, 10 µM; summary of the method: as §2

Compound	Activity (MCF7/6 [1])	Activity (MCF7/6 [2])	Activity (MCF7/6 [3])	Activity (MCF7/6 [4])	Activity [5]	Activity [6]	Activity [7]
COc1ccc(C2=NOC(c3ccc(Cl)cc3)C2)cc1 (stereo not given)	inactive	inactive					
COc1cc(C(=O)Cc2ccc(F)cc2)cc(OC)c1OC	inactive	Active	inactive	inactive	Toxic		
COc1cc(-c2oncc2-c2ccc(F)cc2)cc(OC)c1OC	Active		Active	inactive	Toxic	Toxic	Toxic
COc1ccc(-c2cc(-c3ccc(Cl)cc3)on2)cc1	inactive		inactive				
COc1cc(-c2cc(-c3ccc(F)cc3)on2)cc(OC)c1OC	inactive	Active	Active	inactive	Toxic		
